Source: ChEMBL document CHEMBL4052717, “Novel 3H-[1,2,3]triazolo[4,5-c]pyridine derivatives as GPR119 agonists: Synthesis and structure-activity/solubility relationships” (Bioorg Med Chem, 2017)
Values after ≈ are worked out from the molar mass of the structure shown.

What was measured:
[1] = Thermodynamic solubility of the compound in pH 6.8 phosphate buffer after 24 hrs by HPLC analysis; assay type: physicochemical; conditions: read-out: Therm_solubility
How it was run: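 Excess solid in pH 6.8 phosphate buffer was shaken 24 h at 25 °C and centrifuged (3000 and 11000 rpm, 10 min). Supernatant was diluted in 50% aqueous acetonitrile and quantified by reversed-phase HPLC (0.1% phosphoric acid/acetonitrile, 40 °C column, UV 210 nm).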

[2] = Drug metabolism in human liver microsomes assessed per mg protein after 15 mins; assay type: ADME, microsome; conditions: read-out: Drug metabolism
How it was run: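 Compound was incubated 15 min with human liver microsomes at 1 mg protein/mL; the value is reported as percent metabolized.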

[3] = molecular target: T1, Glucose-dependent insulinotropic receptor (Homo sapiens, UniProt Q8TDV5); assay: Agonist activity at human GPR119 expressed in Flp-In-T-Rex-HEK293 cells assessed as stimulation of cAMP level measured after 30 mins by HTRF assay; assay type: functional, cell-based
T1 sequence (Q8TDV5 whole entry): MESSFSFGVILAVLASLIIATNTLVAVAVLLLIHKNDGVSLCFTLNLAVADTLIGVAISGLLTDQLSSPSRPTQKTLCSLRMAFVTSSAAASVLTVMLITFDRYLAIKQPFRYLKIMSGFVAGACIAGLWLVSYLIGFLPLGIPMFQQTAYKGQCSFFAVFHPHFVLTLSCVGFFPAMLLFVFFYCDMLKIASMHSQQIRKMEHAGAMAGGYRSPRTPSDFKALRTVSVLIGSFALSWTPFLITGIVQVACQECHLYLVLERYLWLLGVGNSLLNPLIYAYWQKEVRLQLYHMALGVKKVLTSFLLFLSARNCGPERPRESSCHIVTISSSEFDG
How it was run: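 Flp-In-T-Rex-HEK293 cells overexpressing human GPR119 were induced with tetracycline for 24 h, then seeded at 5000 cells/well in DMEM with 1 mM IBMX and 0.01% BSA. Cells were exposed to compound for 30 min at 37 °C, and cAMP was read by HTRF (HiRange kit). Basal cAMP was subtracted, and EC50 is the concentration giving 50% of maximal response on dose-response curves.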

[4] = AUC (0 to infinity) in Sprague-Dawley rat at 10 mg/kg, po administered as single dose by LC-MS/MS analysis; assay type: ADME, organism-based; parameters: dose 10 mg/kg, route oral, time infinity; conditions: in vivo
How it was run: (§1)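 Fasted male Sprague-Dawley rats received a single dose, either 3 mg/kg iv in 20% 2-hydroxypropyl-β-cyclodextrin or 10 mg/kg orally in 0.5% methylcellulose with 0.1% Tween80. Tail-vein blood was taken at each time point and spun to plasma. Analyte was quantified by LC-MS/MS, and parameters were derived by non-compartmental analysis.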

[5] = Oral bioavailability in Sprague-Dawley rat at 10 mg/kg administered as single dose by LC-MS/MS analysis; assay type: ADME, organism-based; conditions: in vivo; how it was run: as §1
[6] = Half life in Sprague-Dawley rat at 3 mg/kg, iv administered as single dose by LC-MS/MS analysis; assay type: ADME, organism-based; conditions: in vivo; how it was run: as §1
[7] = Clearance in Sprague-Dawley rat at 3 mg/kg, iv administered as single dose by LC-MS/MS analysis; assay type: ADME, organism-based; conditions: in vivo; how it was run: as §1
[8] = Volume of distribution at steady state in Sprague-Dawley rat at 3 mg/kg, iv administered as single dose by LC-MS/MS analysis; assay type: ADME, organism-based; conditions: in vivo, read-out: Vdss; how it was run: as §1
[9] = Permeability of the compound at pH 6.2 by PAMPA; assay type: physicochemical; conditions: read-out: permeability

Structure (SMILES)	solubility thermodynamic at 24 h [1] [µM]	EC50 [3] [nM]	other results
CC(C)(OC(=O)N1CCC(n2ncc3cc(-c4ccc(S(C)(=O)=O)cc4)ncc32)CC1)C(F)F	0.28 (≈ 0.138 µg/mL)	–	–
CC(C)OC(=O)N1CCC(n2ncc3cc(-c4ccc(S(C)(=O)=O)cc4)ncc32)CC1	1.51 (≈ 0.668 µg/mL)	–	–
CC(C)COC(=O)N1CCC(n2ncc3cc(-c4ccc(S(C)(=O)=O)cc4)ncc32)CC1	1.18 (≈ 0.539 µg/mL)	–	–
CCNC(=O)c1cc(F)c(-c2cc3cnn(C4CCN(C(=O)OC(C)C)CC4)c3cn2)cc1F	2.84 (≈ 1.34 µg/mL)	–	metabolised at 0.25 h [2]: 12.4%
CCc1cnc(N2CCC(n3ncc4cc(-c5ccc(S(C)(=O)=O)cc5)ncc43)CC2)nc1	0.26 (≈ 0.12 µg/mL)	–	–
CCc1cnc(N2CCC(n3nnc4cc(-c5ccc(S(C)(=O)=O)cc5)ncc43)CC2)nc1	0.28 (≈ 0.13 µg/mL)	21	–
CCNC(=O)c1c(C)cc(-c2cc3nnn(C4CCN(c5ncc(CC)cn5)CC4)c3cn2)cc1C	5.01 (≈ 2.43 µg/mL)	27	–
CCNC(=O)c1ccc(-c2cc3nnn(C4CCN(c5ncc(CC)cn5)CC4)c3cn2)cc1Cl	< 0.16	18	–
CCNC(=O)c1ccc(-c2cc3nnn(C4CCN(c5ncc(CC)cn5)CC4)c3cn2)c(F)c1F	–	10	–
CC(C)OC(=O)N1CCC(n2nnc3cc(-c4cc(F)c(C(=O)N5CCC5)cc4F)ncc32)CC1	2.7 (≈ 1.31 µg/mL)	61	metabolised at 0.25 h [2]: 5.4%
CCc1cnc(N2CCC(n3nnc4cc(-c5ccc(S(C)(=O)=O)c(F)c5)ncc43)CC2)nc1	< 0.15	9	–
CCNC(=O)c1ccc(-c2cc3nnn(C4CCN(c5ncc(CC)cn5)CC4)c3cn2)c(C(F)(F)F)c1	1.2 (≈ 0.629 µg/mL)	60	–
CCNC(=O)c1ccc(-c2cc3nnn(C4CCN(c5ncc(CC)cn5)CC4)c3cn2)cc1C(F)(F)F	0.51 (≈ 0.268 µg/mL)	39	–
CCNC(=O)c1cc(F)c(-c2cc3nnn(C4CCN(C(=O)OC(C)C)CC4)c3cn2)cc1F	5.5 (≈ 2.6 µg/mL)	37	metabolised at 0.25 h [2]: 11%
CCNC(=O)c1cc(F)c(-c2cc3nnn(C4CCN(c5ncc(CC)cn5)CC4)c3cn2)cc1F	0.24 (≈ 0.118 µg/mL)	2	–
CCc1cnc(N2CCC(n3ncc4cc(-c5ccc(S(C)(=O)=O)cc5)c(C)cc43)CC2)nc1	–	70	–
CCc1cnc(N2CCC(n3ncc4cc(-c5ccc(S(C)(=O)=O)cc5)ccc43)CC2)nc1	< 0.11	14	–
CCNC(=O)c1ccc(-c2cc3nnn(C4CCN(c5ncc(CC)cn5)CC4)c3cn2)c(C)c1	< 0.09	19	–
CCc1cnc(N2CCC(n3nnc4cc(-c5ccc(S(C)(=O)=O)cc5)ccc43)CC2)nc1	< 0.13	31	–
CC(C)OC(=O)N1CCC(n2nnc3cc(-c4cc(F)c(C(=O)N5CCCC5)cc4F)ncc32)CC1	15.9 (≈ 7.93 µg/mL)	65	AUC(0-inf) [4]: 1030 ng·h/mL; bioavailability [5]: 16.7%; half-life [6]: 14.5 min; clearance [7]: 27.2 mL/min/kg; metabolised at 0.25 h [2]: 9.3%; Vd [8]: 0.557 L/kg; Papp [9]: 97 ×10⁻⁶ cm/s
CCc1cnc(N2CCC(n3nnc4cc(-c5ccc(S(C)(=O)=O)cc5F)ncc43)CC2)nc1	< 0.12	7	–
CC(C)NC(=O)c1cc(F)c(-c2cc3nnn(C4CCN(C(=O)OC(C)C)CC4)c3cn2)cc1F	0.84 (≈ 0.409 µg/mL)	33	–
CCNC(=O)c1ccc(-c2cc3nnn(C4CCN(c5ncc(CC)cn5)CC4)c3cn2)c(Cl)c1	0.24 (≈ 0.118 µg/mL)	13	–
CCNC(=O)c1ccc(-c2cc3nnn(C4CCN(c5ncc(CC)cn5)CC4)c3cn2)cc1C	1.79 (≈ 0.842 µg/mL)	18	–
CCNC(=O)c1cc(C)c(-c2cc3nnn(C4CCN(c5ncc(CC)cn5)CC4)c3cn2)c(C)c1	1.86 (≈ 0.901 µg/mL)	83	–
CCNC(=O)c1ccc(-c2cc3nnn(C4CCN(c5ncc(CC)cn5)CC4)c3cn2)c(F)c1	–	15	–
CCc1cnc(N2CCC(n3ncc4c(C)c(-c5ccc(S(C)(=O)=O)cc5)ccc43)CC2)nc1	–	3420	–
